Test results taken from ChEMBL document CHEMBL1123499, “Synthesis, saludiuretic, and antihypertensive activity of 6,7-disubstituted 1(2H)- and 3,4-dihydro-1(2H)-phthalazinones” (1986).

Key:
[1] = organism: Rattus norvegicus; assay: Compound was tested for antihypertensive activity in rat after 1 hr postdose; format: functional
Summary of the method: (§1)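 DOCA/saline hypertensive Sprague-Dawley rats (250-350 g), six per group, given 10 mg/kg doca s.c. daily with saline until systolic BP reached 170 mmHg (usually 3-4 weeks). Oral 25 mg/kg in 5 mL/kg 1% methylcellulose. Systolic BP by tail-cuff before and 1, 4, 24 h after; drop reported as mean ± SD.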

[2] = organism: Rattus norvegicus; assay: Compound was tested for antihypertensive activity in rat after 24 hr postdose; format: functional; summary of the method: as §1
[3] = organism: Rattus norvegicus; assay: Compound was tested for antihypertensive activity in rat after 4 hr postdose; format: functional; summary of the method: as §1
[4] = organism: Rattus norvegicus; assay: Diuretic activity in rats at time intervals of 0-24 hours; format: functional, Urine
Summary of the method: (§2)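 Male Sabra rats (170-200 g), starved 18 h, given 50 mg/kg by stomach tube in saline (25 mL/kg load), eight per compound, saline and furosemide controls run alongside. Held two per metabolic cage at 22 °C without food or water. Urine volume measured at 5 and 24 h collections.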

[5] = organism: Rattus norvegicus; assay: Diuretic activity in rats at time intervals of 0-5 hours; format: functional, Urine; summary of the method: as §2
[6] = organism: Rattus norvegicus; assay: Diuretic activity in rats at time intervals of 5-24 hours; format: functional, Urine; summary of the method: as §2
[7] = organism: Rattus norvegicus; assay: Saluretic activity in rats after 5-24 hours, as sodium ion concentration in urine; format: functional
Summary of the method: (§3)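 Male Sabra rats (170-200 g), fasted 18 h, dosed orally 50 mg/kg in saline at 25 mL/kg, eight per compound, two per metabolic cage, no food or water. Urine collected 5 and 24 h after dosing and centrifuged. Chloride titrated with Hg(NO3)2/diphenylcarbazone after HNO3 acidification; Na+ and K+ by atomic absorption.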

[8] = organism: Rattus norvegicus; assay: Saluretic activity in rats after 0-24 hours, as chloride ion concentration in urine; format: functional; summary of the method: as §3
[9] = organism: Rattus norvegicus; assay: Saluretic activity in rats after 0-24 hours, as potassium ion concentration in urine; format: functional; summary of the method: as §3
[10] = organism: Rattus norvegicus; assay: Saluretic activity in rats after 0-24 hours, as sodium ion concentration in urine; format: functional; summary of the method: as §3
[11] = organism: Rattus norvegicus; assay: Saluretic activity in rats after 0-5 hours, as chloride ion concentration in urine; format: functional; summary of the method: as §3
[12] = organism: Rattus norvegicus; assay: Saluretic activity in rats after 0-5 hours, as sodium ion concentration in urine; format: functional; summary of the method: as §3
[13] = organism: Rattus norvegicus; assay: Saluretic activity in rats after 5-24 hours, as chloride ion concentration in urine; format: functional; summary of the method: as §3
[14] = organism: Rattus norvegicus; assay: Saluretic activity in rats after 5-24 hours, as potassium ion concentration in urine; format: functional; summary of the method: as §3
[15] = organism: Rattus norvegicus; assay: Saluretic activity in rats after 0-5 hours, as potassium ion concentration in urine; format: functional; summary of the method: as §3
[16] = organism: Rattus norvegicus; assay: Saluretic activity in rats after 0-24 hours, as ratio of Na+/K+ ion concentration in urine; format: functional; summary of the method: as §3
[17] = organism: Rattus norvegicus; assay: Saluretic activity in rats after 0-5 hours, as ratio of Na+/K+ ion concentration in urine; format: functional; summary of the method: as §3
[18] = organism: Rattus norvegicus; assay: Saluretic activity in rats after 5-24 hours, as ratio of Na+/K+ ion concentration in urine; format: functional; summary of the method: as §3

Cn1ncc2cc(S(N)(=O)=O)c(Cl)cc2c1=O
Decrease in blood pressure [1]: 29.7 mmHg | Decrease in blood pressure [2]: 19.3 mmHg | Decrease in blood pressure [3]: 47 mmHg | Diuretic activity [4]: 4.8 mL | Diuretic activity [5]: 2.2 mL | Diuretic activity [6]: 2.6 mL | Saluretic activity [7]: 5.26 m equiv kg-1 | Saluretic activity [8]: 7.22 m equiv kg-1 | Saluretic activity [9]: 5.16 m equiv kg-1 | Saluretic activity [10]: 7.84 m equiv kg-1 | Saluretic activity [11]: 2.22 m equiv kg-1 | Saluretic activity [12]: 2.58 m equiv kg-1 | Saluretic activity [13]: 5 m equiv kg-1 | Saluretic activity [14]: 3.92 m equiv kg-1 | Saluretic activity [15]: 1.24 m equiv kg-1 | Ratio [16]: 1.52 | Ratio [17]: 2.1 | Ratio [18]: 1.34

CN1NCc2cc(Cl)c(S(N)(=O)=O)cc2C1=O
Decrease in blood pressure [1]: 31.3 mmHg | Decrease in blood pressure [2]: 22.7 mmHg | Decrease in blood pressure [3]: 45 mmHg | Diuretic activity [4]: 11.8 mL | Diuretic activity [5]: 5 mL | Diuretic activity [6]: 6.8 mL | Saluretic activity [7]: 5.98 m equiv kg-1 | Saluretic activity [8]: 9.35 m equiv kg-1 | Saluretic activity [9]: 7.82 m equiv kg-1 | Saluretic activity [10]: 10.43 m equiv kg-1 | Saluretic activity [11]: 6.2 m equiv kg-1 | Saluretic activity [12]: 4.45 m equiv kg-1 | Saluretic activity [13]: 3.15 m equiv kg-1 | Saluretic activity [14]: 5.27 m equiv kg-1 | Saluretic activity [15]: 2.55 m equiv kg-1 | Ratio [16]: 1.33 | Ratio [17]: 1.74 | Ratio [18]: 1.13

NS(=O)(=O)c1cc2c(O)nncc2cc1Cl
Decrease in blood pressure [1]: 13.7 mmHg | Decrease in blood pressure [2]: 38 mmHg | Decrease in blood pressure [3]: 33.7 mmHg | Diuretic activity [4]: 11.3 mL | Diuretic activity [5]: 7.7 mL | Diuretic activity [6]: 3.6 mL | Saluretic activity [7]: 4.21 m equiv kg-1 | Saluretic activity [8]: 13.97 m equiv kg-1 | Saluretic activity [9]: 5.06 m equiv kg-1 | Saluretic activity [10]: 12.37 m equiv kg-1 | Saluretic activity [11]: 9.87 m equiv kg-1 | Saluretic activity [12]: 8.16 m equiv kg-1 | Saluretic activity [13]: 4.1 m equiv kg-1 | Saluretic activity [14]: 2.51 m equiv kg-1 | Saluretic activity [15]: 2.55 m equiv kg-1 | Ratio [16]: 2.44 | Ratio [17]: 3.18 | Ratio [18]: 1.68

NS(=O)(=O)c1cc2cnn(Cc3ccccc3)c(=O)c2cc1Cl
Decrease in blood pressure [1]: 35.3 mmHg | Decrease in blood pressure [2]: 4.7 mmHg | Decrease in blood pressure [3]: 54.3 mmHg | Diuretic activity [4]: 6.2 mL | Diuretic activity [5]: 2.6 mL | Diuretic activity [6]: 3.6 mL | Saluretic activity [7]: 6.29 m equiv kg-1 | Saluretic activity [8]: 8.9 m equiv kg-1 | Saluretic activity [9]: 5.74 m equiv kg-1 | Saluretic activity [10]: 8.79 m equiv kg-1 | Saluretic activity [11]: 2.9 m equiv kg-1 | Saluretic activity [12]: 2.5 m equiv kg-1 | Saluretic activity [13]: 6 m equiv kg-1 | Saluretic activity [14]: 3.9 m equiv kg-1 | Saluretic activity [15]: 1.84 m equiv kg-1 | Ratio [16]: 1.53 | Ratio [17]: 1.36 | Ratio [18]: 1.62

NS(=O)(=O)c1cc(C(=O)O)c(NCc2ccco2)cc1Cl [FUROSEMIDE]
Decrease in blood pressure [1]: 35.8 mmHg | Decrease in blood pressure [2]: 5.3 mmHg | Decrease in blood pressure [3]: 59.2 mmHg | Diuretic activity [4]: 22 mL | Diuretic activity [5]: 19.2 mL | Diuretic activity [6]: 3 mL | Saluretic activity [7]: 3.02 m equiv kg-1 | Saluretic activity [8]: 17.85 m equiv kg-1 | Saluretic activity [9]: 8.78 m equiv kg-1 | Saluretic activity [10]: 16.22 m equiv kg-1 | Saluretic activity [11]: 16.2 m equiv kg-1 | Saluretic activity [12]: 13.2 m equiv kg-1 | Saluretic activity [13]: 1.65 m equiv kg-1 | Saluretic activity [14]: 4.42 m equiv kg-1 | Saluretic activity [15]: 4.36 m equiv kg-1 | Ratio [16]: 1.85 | Ratio [17]: 3.03 | Ratio [18]: 0.68

NS(=O)(=O)c1cc2c(cc1Cl)CNNC2=O
Decrease in blood pressure [1]: 24.7 mmHg | Decrease in blood pressure [2]: 27 mmHg | Decrease in blood pressure [3]: 31 mmHg | Diuretic activity [4]: 12.7 mL | Diuretic activity [5]: 6.5 mL | Diuretic activity [6]: 6.2 mL | Saluretic activity [7]: 4.36 m equiv kg-1 | Saluretic activity [8]: 12.48 m equiv kg-1 | Saluretic activity [9]: 5.63 m equiv kg-1 | Saluretic activity [10]: 10.91 m equiv kg-1 | Saluretic activity [11]: 8.32 m equiv kg-1 | Saluretic activity [12]: 6.55 m equiv kg-1 | Saluretic activity [13]: 4.16 m equiv kg-1 | Saluretic activity [14]: 3.45 m equiv kg-1 | Saluretic activity [15]: 2.18 m equiv kg-1 | Ratio [16]: 1.94 | Ratio [17]: 3 | Ratio [18]: 1.27

NS(=O)(=O)c1cc2c(cc1Cl)CNN(Cc1ccco1)C2=O
Decrease in blood pressure [1]: 25.3 mmHg | Decrease in blood pressure [2]: 23 mmHg | Decrease in blood pressure [3]: 31.3 mmHg | Diuretic activity [4]: 10.5 mL | Diuretic activity [5]: 6.7 mL | Diuretic activity [6]: 3.8 mL | Saluretic activity [7]: 3.09 m equiv kg-1 | Saluretic activity [8]: 11.43 m equiv kg-1 | Saluretic activity [9]: 5.75 m equiv kg-1 | Saluretic activity [10]: 9.83 m equiv kg-1 | Saluretic activity [11]: 8.45 m equiv kg-1 | Saluretic activity [12]: 6.74 m equiv kg-1 | Saluretic activity [13]: 2.98 m equiv kg-1 | Saluretic activity [14]: 3.37 m equiv kg-1 | Saluretic activity [15]: 2.38 m equiv kg-1 | Ratio [16]: 1.71 | Ratio [17]: 2.83 | Ratio [18]: 0.92

Cn1ncc2cc(Cl)c(S(N)(=O)=O)cc2c1=O
Decrease in blood pressure [1]: 31.7 mmHg | Decrease in blood pressure [2]: 26.3 mmHg | Decrease in blood pressure [3]: 47.7 mmHg | Diuretic activity [4]: 8.8 mL | Diuretic activity [5]: 6.1 mL | Diuretic activity [6]: 2.7 mL | Saluretic activity [7]: 2.4 m equiv kg-1 | Saluretic activity [8]: 9.57 m equiv kg-1 | Saluretic activity [9]: 4.76 m equiv kg-1 | Saluretic activity [10]: 11.1 m equiv kg-1 | Saluretic activity [11]: 7.27 m equiv kg-1 | Saluretic activity [12]: 8.7 m equiv kg-1 | Saluretic activity [13]: 2.3 m equiv kg-1 | Saluretic activity [14]: 2.09 m equiv kg-1 | Saluretic activity [15]: 2.67 m equiv kg-1 | Ratio [16]: 2.33 | Ratio [17]: 3.27 | Ratio [18]: 1.15
